Test results from ChEMBL document CHEMBL4428115, “Molecular docking studies, biological and toxicity evaluation of dihydroisoquinoline derivatives as potential anticancer agents” (Bioorg Med Chem, 2016).
The source made the active and inactive calls. The calls are words filed in the database; no cut-off is given here.

Tests used:
Jurkat = experiment: Antiproliferative activity against human Jurkat cells; assay type: functional, cell-based
K562 = experiment: Antiproliferative activity against human K562 cells; assay type: functional, cell-based
HT-29 = experiment: Antiproliferative activity against human HT-29 cells at 290 uM; assay type: functional, cell-based
MV4-11 = experiment: Antiproliferative activity against human MV411 cells; assay type: functional, cell-based
DU-145 = experiment: Antiproliferative activity against human DU145 cells; assay type: functional, cell-based
LoVo [1] = experiment: Antiproliferative activity against human LoVo cells; assay type: functional, cell-based
PC-3 = experiment: Antiproliferative activity against human PC3 cells; assay type: functional, cell-based
[2] = Antiproliferative activity against human HCV29T cells; assay type: functional, cell-based
LoVo [3] = experiment: Potency index, ratio of bestatin IC50 to compound IC50 for human LoVo cells; assay type: functional
[4] = Selectivity index, ratio of IC50 for mouse BALB/3T3 cells to IC50 for human Jurkat cells; assay type: toxicity; details: BALB/3T3 cells versus Jurkat cells, read-out: Ratio IC50
[5] = Selectivity index, ratio of IC50 for mouse BALB/3T3 cells to IC50 for human HL60/MX2 cells; assay type: toxicity; details: BALB/3T3 cells versus HL60/MX2 cells, read-out: Ratio IC50
Procedure, shortened: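 Ratio of the BALB/3T3 IC50 to the HL-60 or HL-60/MX2 IC50. Cells were plated at 1 × 10^4 per well 24 h before dosing and exposed for 72 h to 0.01–1000 µg/mL from DMSO stock. BALB/3T3 was read by SRB (TCA fix, 540 nm) and the leukemia lines by MTT (4 h, SDS/DMF lysis, 570 nm). Triplicates; 3–5 experiments.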

[6] = Selectivity index, ratio of IC50 for mouse BALB/3T3 cells to IC50 for human Raji cells; assay type: toxicity; details: BALB/3T3 cells versus Raji cells, read-out: Ratio IC50
[7] = Selectivity index, ratio of IC50 for mouse BALB/3T3 cells to IC50 for human MV411 cells
[8] = Selectivity index, ratio of IC50 for mouse BALB/3T3 cells to IC50 for human DU145 cells
[9] = Selectivity index, ratio of IC50 for mouse BALB/3T3 cells to IC50 for human PC3 cells; assay type: toxicity; details: BALB/3T3 cells versus PC3 cells, read-out: Ratio IC50
[10] = Selectivity index, ratio of IC50 for mouse BALB/3T3 cells to IC50 for human LoVo/DX cells; assay type: toxicity; details: BALB/3T3 cells versus LoVo/DX cells, read-out: Ratio IC50
HL-60 [11] = experiment: Induction of apoptosis in human HL60 cells assessed as increase in late apoptotic cells at 3 ug/ml after 72 hrs by APC-Annexin V/propidium iodide staining based flow cytometry relative to control; assay type: functional, cell-based
Procedure, shortened: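 HL-60 (2 × 10^5 cells/mL, seeded 24 h before) treated 72 h at 3 µg/mL alongside a DMSO control. Cells suspended in APC-Annexin V in HEPES binding buffer pH 7.4 with 1.8 mM CaCl2, 15 min dark at rt, then PI at 0.1 mg/mL final. Flow cytometry: PI+/Annexin+ counted as late apoptotic/necrotic. Three experiments, mean ± SD, p≤0.05 versus control.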

HL-60 [12] = experiment: Decrease in mitochondrial membrane potential in human HL60 cells at 3 ug/ml after 24 hrs using JC-1 staining based flow cytometry relative to control; assay type: functional, cell-based
Procedure, shortened: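 HL-60 treated 24 h at 3 µg/mL alongside DMSO control; […] for 24 h served as the low-potential control. Cells stained with JC-1 at 10 µg/mL final for 30 min at 37°C in the dark, washed, and analysed by flow cytometry (red aggregates vs green monomers). Three independent experiments, mean ± SD.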

HL-60 [13] = experiment: Increase in caspase 3/7 activation in human HL60 cells using Ac-DEVD-ACC as substrate at 3 ug/ml after 24 hrs by fluorescence assay relative to control; assay type: functional, cell-based
Procedure, shortened: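 HL-60 exposed 24 h to 3 µg/mL (DMSO control), lysed at 1.2 × 10^6 cells/mL in HEPES/sucrose/Triton lysis buffer pH 7.3 for 30 min at 4°C. Lysate added to DTT-containing reaction buffer with Ac-DEVD-ACC at 10 µM final (ex 360/em 460 nm). Fluorescence recorded 90 min at 37°C, normalized to Lowry protein, and expressed relative to untreated control; three experiments.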

HL-60 [14] = experiment: Effect on Bcl-2 expression in human HL60 cells at 1 ug/ml after 72 hrs by Western-blot analysis; assay type: functional, cell-based
Procedure, shortened: (§1)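 HL-60 (2 × 10^5 cells/mL) treated 72 h at 1 µg/mL with DMSO control, then lysed in RIPA buffer with protease/phosphatase inhibitors. 100 µg protein resolved on 4–20% gels and transferred to nitrocellulose. Probed with rabbit primary antibody, fluorescein-linked anti-rabbit secondary, then anti-fluorescein–alkaline phosphatase with ECF substrate; fluorescence scanned. Densitometry normalized to actin, reported as fold change versus control.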

HL-60 [15] = experiment: Induction of autophagy in human HL60 cells assessed as accumulation of LC3b-2 at 1 ug/ml after 72 hrs by Western-blot analysis; assay type: functional, cell-based; procedure, shortened: as §1
[16] = Toxicity in Dunkin-Hartley guinea pig assessed as mild skin sensitization incidents at 1 % administered intradermally followed by 50% topical application in the sites of intradermal injection for 24 to 72 hrs followed by 50 % of compound challenge; parameters: species or system Cavia porcellus; details: in vivo
Procedure, shortened: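 Maximization-type test: 11 treated and 6 sham control guinea pigs. Induction was an intradermal 1% suspension in peanut oil with Freund's Complete Adjuvant, then 50% topical at the injection sites, after 10% sodium lauryl sulfate pretreatment. Challenge was 50% in peanut oil on the right flank, vehicle on the left. Skin was scored at 24, 48 and 72 h.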

[17] = Acute dermal toxicity in Wistar rat assessed as pathological changes at 2000 mg/kg topically applied to shaved dorsal skin as single dose for 24 hrs measured for 14 days; assay type: organism-based; details: in vivo, topical_or_ocular
Procedure, shortened: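 Wistar rats, 5 males and 5 females; single 2000 mg/kg bw dermal application to shaved dorsal skin (about 41 cm2 per male, 31 cm2 per female) for 24 h. General and detailed clinical observations daily over a 14-day observation period, then animals euthanized; treated skin examined for pathological changes.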

[18] = Acute toxicity in Balbc/cmdb mouse assessed as clinical signs at 300 mg/kg, po administered as single dose in first stage of experiment measured immediately post dose; assay type: organism-based; details: in vivo
Procedure, shortened: (§2)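 Acute toxic class method per OECD Guideline 423 / EU Method B.1 tris, run in three stages of three female Balbc/cmdb mice each. Fasted about 3 h, then given a single dose by metal stomach tube in DMSO at 0.5 mL/100 g bw. Stage doses were 300, 2000, then 2000 mg/kg bw. General and detailed clinical observations daily for 14 days; body weights recorded.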

[19] = Acute toxicity in Balbc/cmdb mouse assessed as clinical signs at 300 mg/kg, po administered as single dose in first stage of experiment measured for 14 days; assay type: organism-based; details: in vivo, 336 h; procedure, shortened: as §2
[20] = Acute toxicity in Balbc/cmdb mouse assessed as clinical signs at 2000 mg/kg, po administered as single dose in third stage of experiment measured immediately post dose; assay type: organism-based; details: in vivo; procedure, shortened: as §2

CCOC(=O)C1(C(=O)OCC)Cc2cc(OCc3ccccc3)cc(OCc3ccccc3)c2C=N1
IC50 (Jurkat): 14.4 µM
IC50 (K562): 70 µM
growth inhibition (GI) (HT-29): inactive
IC50 (MV4-11): 64.4 µM
IC50 (DU-145): 7.5 µM
IC50 (LoVo [1]): 1.1 µM
IC50 (PC-3): 4.2 µM
IC50 [2]: 8.8 µM
Ratio IC50 (LoVo [3]): 212
selectivity ratio [4]: 2.5
selectivity ratio [5]: 7
selectivity ratio [6]: 59.8
Ratio IC50 [7]: 0.6
Ratio IC50 [8]: 4.8
selectivity ratio [9]: 8.5
selectivity ratio [10]: 8.8
Activity (HL-60 [11]): Active
Activity (HL-60 [12]): Active
Activity (HL-60 [13]): Active
Activity (HL-60 [14]): inactive
Activity (HL-60 [15]): inactive
Activity [16]: 18.2%
Activity [17]: Non-Toxic
Activity [18]: Toxic
Activity [19]: Non-Toxic
Activity [20]: Toxic
